{
  "source": "ChEMBL document CHEMBL1139336",
  "about": "“Discovery of alpha-amidosulfones as potent and selective agonists of CB2: synthesis, SAR, and pharmacokinetic properties” (Bioorg Med Chem Lett, 2009)",
  "data": [
    {"target": "T1, Cannabinoid receptor 1 (Homo sapiens, UniProt P21554)", "T1 sequence (P21554 whole entry)": "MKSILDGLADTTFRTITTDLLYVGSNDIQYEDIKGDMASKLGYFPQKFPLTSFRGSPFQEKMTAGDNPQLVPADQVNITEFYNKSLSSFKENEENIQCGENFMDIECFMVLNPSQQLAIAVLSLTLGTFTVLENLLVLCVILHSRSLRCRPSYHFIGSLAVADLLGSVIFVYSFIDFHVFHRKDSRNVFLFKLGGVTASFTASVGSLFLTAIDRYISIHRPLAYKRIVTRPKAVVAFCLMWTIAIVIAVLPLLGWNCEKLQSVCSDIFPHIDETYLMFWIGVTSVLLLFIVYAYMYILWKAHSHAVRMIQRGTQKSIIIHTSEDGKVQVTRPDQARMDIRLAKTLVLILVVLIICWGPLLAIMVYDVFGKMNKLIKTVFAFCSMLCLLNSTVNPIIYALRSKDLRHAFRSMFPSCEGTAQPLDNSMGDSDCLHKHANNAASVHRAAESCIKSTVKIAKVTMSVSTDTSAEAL", "assay": "Agonist activity at human CB1 expressed in CHO cells receptor assessed as suppression of forskolin-stimulated cAMP accumulation relative to control", "assay_type": "functional, cell-based", "procedure,_shortened": "(§1)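 CHO cells expressing human CB1 or CB2. Read-out was suppression of forskolin-induced cAMP production in whole cells. Emax was taken as the maximum of the dose–response curve. Values are means of n = 2–20 independent measurements, derived by logistic fit.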", "units": {"Emax": "%"}, "values": [
      {"compound": "CC(C)(C(=O)Nc1cccc(C(F)(F)F)c1)S(=O)(=O)c1ccc(Cl)cc1", "Emax": 21},
      {"compound": "CC(C)(C(=O)Nc1cnc2ccccc2c1)S(=O)(=O)c1ccc(C(F)(F)F)cc1Cl", "Emax": 41},
      {"compound": "Cc1ccc(-c2cncc(NC(=O)C(C)(C)S(=O)(=O)c3ccc(Cl)cc3)c2)s1", "Emax": 106},
      {"compound": "CC(C)(C(=O)Nc1cnc2ccccc2c1)S(=O)(=O)c1ccc(C(F)(F)F)cc1", "Emax": 93},
      {"compound": "CC(C)(C)c1cc(NC(=O)C(C)(C)S(=O)(=O)c2ccc(Cl)cc2)no1", "Emax": 23}
    ]},
    {"target": "T1, Cannabinoid receptor 1", "assay": "Agonist activity at human CB1 receptor", "assay_type": "functional", "units": {"EC50": "µM"}, "values": [
      {"compound": "O=C(Nc1cnc2ccccc2c1)C1(S(=O)(=O)c2ccccc2)CC1", "EC50": "> 10"}
    ]},
    {"target": "T2, Cannabinoid receptor 2 (Homo sapiens, UniProt P34972)", "T2 sequence (P34972 whole entry)": "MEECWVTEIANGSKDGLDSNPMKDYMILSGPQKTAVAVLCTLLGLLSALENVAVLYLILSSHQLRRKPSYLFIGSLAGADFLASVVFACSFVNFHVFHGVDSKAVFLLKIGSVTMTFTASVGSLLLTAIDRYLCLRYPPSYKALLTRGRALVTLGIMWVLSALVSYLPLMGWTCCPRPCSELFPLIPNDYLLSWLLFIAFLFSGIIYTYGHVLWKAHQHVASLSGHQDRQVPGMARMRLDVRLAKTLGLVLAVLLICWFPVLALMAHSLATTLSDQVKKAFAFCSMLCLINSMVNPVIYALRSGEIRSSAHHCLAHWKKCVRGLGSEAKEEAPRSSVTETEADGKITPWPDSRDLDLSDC", "assay": "Agonist activity at human CB2 receptor", "assay_type": "functional", "units": {"EC50": "µM"}, "values": [
      {"compound": "O=C(Nc1cnc2ccccc2c1)C1(S(=O)(=O)c2ccccc2)CC1", "EC50": 0.004}
    ]},
    {"target": "T2, Cannabinoid receptor 2", "assay": "Agonist activity at human CB2 receptor expressed in SF9 cells assessed as inhibition of CP-55940-stimulated GTP binding relative to control", "procedure,_shortened": "(§2)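 Sf9 insect-cell membranes co-expressing hCB1 or hCB2 with Gαi3 (Bmax 1.7 pmol/ml). Compound added in 50 mM Hepes/0.1% BSA to buffer with 10 mM MgCl2, 150 mM NaCl, GDP, 10 nM GTP-Europium and 0.0005% saponin. Final DMSO was 1%. Incubated 45 min at room temperature, then filtered, washed and read by fluorescence at 615 nm. 3 µM CP55940 set 100% efficacy. Logistic fit, n = 2–20.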", "units": {"Emax": "%"}, "values": [
      {"compound": "CC(C)(C(=O)Nc1cccc(C(F)(F)F)c1)S(=O)(=O)c1ccc(Cl)cc1", "Emax": 89},
      {"compound": "CC(C)(C(=O)Nc1cnc2ccccc2c1)S(=O)(=O)c1ccc(C(F)(F)F)cc1Cl", "Emax": 94},
      {"compound": "Cc1ccc(-c2cncc(NC(=O)C(C)(C)S(=O)(=O)c3ccc(Cl)cc3)c2)s1", "Emax": 102},
      {"compound": "CC(C)(C(=O)Nc1cnc2ccccc2c1)S(=O)(=O)c1ccc(C(F)(F)F)cc1", "Emax": 88},
      {"compound": "CC(C)(C)c1cc(NC(=O)C(C)(C)S(=O)(=O)c2ccc(Cl)cc2)no1", "Emax": 99}
    ]},
    {"target": "T2, Cannabinoid receptor 2", "assay": "Agonist activity at human CB2 receptor expressed in SF9 cells assessed as inhibition of CP-55940-stimulated GTP binding", "procedure,_shortened": "(§3)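 Sf9 membranes co-expressing hCB1 or hCB2 with Gαi3 (Bmax 1.7 pmol/ml). Europium-GTP (10 nM) binding in 50 mM Hepes, 0.1% BSA, 10 mM MgCl2, 150 mM NaCl, GDP, 0.0005% saponin, 1% DMSO. Compound tested from 0.01 nM upward. Incubated 45 min at room temperature, then filtered and washed; fluorescence read at 615 nm. 3 micromolar CP55940 defines 100% efficacy.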", "units": {"EC50": "µM"}, "values": [
      {"compound": "CC(C)(C(=O)Nc1cccc(C(F)(F)F)c1)S(=O)(=O)c1ccc(Cl)cc1", "EC50": 0.17},
      {"compound": "CC(C)(C(=O)Nc1cnc2ccccc2c1)S(=O)(=O)c1ccc(C(F)(F)F)cc1Cl", "EC50": 0.019},
      {"compound": "Cc1ccc(-c2cncc(NC(=O)C(C)(C)S(=O)(=O)c3ccc(Cl)cc3)c2)s1", "EC50": 0.009},
      {"compound": "CC(C)(C(=O)Nc1cnc2ccccc2c1)S(=O)(=O)c1ccc(C(F)(F)F)cc1", "EC50": 0.096},
      {"compound": "CC(C)(C)c1cc(NC(=O)C(C)(C)S(=O)(=O)c2ccc(Cl)cc2)no1", "EC50": 0.029}
    ]},
    {"species_on_record": "Homo sapiens", "assay": "Selectivity for human CB2 receptor over human CB1 receptor", "values": [
      {"compound": "CC(C)(C(=O)Nc1cnc2ccccc2c1)S(=O)(=O)c1ccc(C(F)(F)F)cc1", "Selectivity ratio": 10}
    ]},
    {"target": "T1, Cannabinoid receptor 1", "assay": "Agonist activity at human CB1 receptor expressed in CHO cells assessed as suppression of forskolin-stimulated cAMP accumulation", "assay_type": "functional, cell-based", "procedure,_shortened": "(§4)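 Forskolin-induced cAMP measured in CHO cells expressing human CB1 or CB2. EC50 from a logistic fit of the concentration–response curve. Emax taken as the maximum of the dose–response. Means of n = 2–20 independent measurements.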", "units": {"EC50": "µM"}, "values": [
      {"compound": "CC(C)(C(=O)Nc1cccc(C(F)(F)F)c1)S(=O)(=O)c1ccc(Cl)cc1", "EC50": "> 1"},
      {"compound": "CC(C)(C(=O)Nc1cnc2ccccc2c1)S(=O)(=O)c1ccc(C(F)(F)F)cc1Cl", "EC50": "> 2"},
      {"compound": "Cc1ccc(-c2cncc(NC(=O)C(C)(C)S(=O)(=O)c3ccc(Cl)cc3)c2)s1", "EC50": 0.331},
      {"compound": "CC(C)(C(=O)Nc1cnc2ccccc2c1)S(=O)(=O)c1ccc(C(F)(F)F)cc1", "EC50": 0.082},
      {"compound": "CC(C)(C)c1cc(NC(=O)C(C)(C)S(=O)(=O)c2ccc(Cl)cc2)no1", "EC50": "> 2"}
    ]},
    {"target": "T2, Cannabinoid receptor 2", "assay": "Agonist activity at human CB2 receptor expressed in CHO cells assessed as suppression of forskolin-stimulated cAMP accumulation", "assay_type": "functional, cell-based", "procedure,_shortened": "as §4", "units": {"EC50": "µM"}, "values": [
      {"compound": "CC(C)(C(=O)Nc1cccc(C(F)(F)F)c1)S(=O)(=O)c1ccc(Cl)cc1", "EC50": 0.035},
      {"compound": "CC(C)(C(=O)Nc1cnc2ccccc2c1)S(=O)(=O)c1ccc(C(F)(F)F)cc1Cl", "EC50": 0.073},
      {"compound": "Cc1ccc(-c2cncc(NC(=O)C(C)(C)S(=O)(=O)c3ccc(Cl)cc3)c2)s1", "EC50": 0.005},
      {"compound": "CC(C)(C(=O)Nc1cnc2ccccc2c1)S(=O)(=O)c1ccc(C(F)(F)F)cc1", "EC50": 0.008},
      {"compound": "CC(C)(C)c1cc(NC(=O)C(C)(C)S(=O)(=O)c2ccc(Cl)cc2)no1", "EC50": 0.011}
    ]},
    {"target": "T1, Cannabinoid receptor 1", "assay": "Agonist activity at human CB1 receptor relative to control", "assay_type": "functional", "units": {"Emax": "%"}, "values": [
      {"compound": "O=C(Nc1cnc2ccccc2c1)C1(S(=O)(=O)c2ccccc2)CC1", "Emax": 6}
    ]},
    {"target": "T2, Cannabinoid receptor 2", "assay": "Agonist activity at human CB2 receptor expressed in CHO cells assessed as suppression of forskolin-stimulated cAMP accumulation relative to control", "assay_type": "functional, cell-based", "procedure,_shortened": "as §1", "units": {"Emax": "%"}, "values": [
      {"compound": "CC(C)(C(=O)Nc1cccc(C(F)(F)F)c1)S(=O)(=O)c1ccc(Cl)cc1", "Emax": 93},
      {"compound": "CC(C)(C(=O)Nc1cnc2ccccc2c1)S(=O)(=O)c1ccc(C(F)(F)F)cc1Cl", "Emax": 94},
      {"compound": "Cc1ccc(-c2cncc(NC(=O)C(C)(C)S(=O)(=O)c3ccc(Cl)cc3)c2)s1", "Emax": 99},
      {"compound": "CC(C)(C(=O)Nc1cnc2ccccc2c1)S(=O)(=O)c1ccc(C(F)(F)F)cc1", "Emax": 96},
      {"compound": "CC(C)(C)c1cc(NC(=O)C(C)(C)S(=O)(=O)c2ccc(Cl)cc2)no1", "Emax": 85}
    ]},
    {"target": "T1, Cannabinoid receptor 1", "assay": "Agonist activity at human CB1 receptor expressed in SF9 cells assessed as inhibition of CP-55940-stimulated GTP binding", "procedure,_shortened": "as §3", "units": {"EC50": "µM"}, "values": [
      {"compound": "CC(C)(C(=O)Nc1cccc(C(F)(F)F)c1)S(=O)(=O)c1ccc(Cl)cc1", "EC50": "> 10"},
      {"compound": "CC(C)(C(=O)Nc1cnc2ccccc2c1)S(=O)(=O)c1ccc(C(F)(F)F)cc1Cl", "EC50": 1.57},
      {"compound": "Cc1ccc(-c2cncc(NC(=O)C(C)(C)S(=O)(=O)c3ccc(Cl)cc3)c2)s1", "EC50": 0.322},
      {"compound": "CC(C)(C(=O)Nc1cnc2ccccc2c1)S(=O)(=O)c1ccc(C(F)(F)F)cc1", "EC50": 0.71},
      {"compound": "CC(C)(C)c1cc(NC(=O)C(C)(C)S(=O)(=O)c2ccc(Cl)cc2)no1", "EC50": 1.92}
    ]},
    {"target": "T2, Cannabinoid receptor 2", "assay": "Agonist activity at human CB2 receptor relative to control", "assay_type": "functional", "units": {"Emax": "%"}, "values": [
      {"compound": "O=C(Nc1cnc2ccccc2c1)C1(S(=O)(=O)c2ccccc2)CC1", "Emax": 31}
    ]},
    {"target": "T1, Cannabinoid receptor 1", "assay": "Agonist activity at human CB1 receptor expressed in SF9 cells assessed as inhibition of CP-55940-stimulated GTP binding relative to control", "procedure,_shortened": "as §2", "units": {"Emax": "%"}, "values": [
      {"compound": "CC(C)(C(=O)Nc1cccc(C(F)(F)F)c1)S(=O)(=O)c1ccc(Cl)cc1", "Emax": 15},
      {"compound": "CC(C)(C(=O)Nc1cnc2ccccc2c1)S(=O)(=O)c1ccc(C(F)(F)F)cc1Cl", "Emax": 71},
      {"compound": "Cc1ccc(-c2cncc(NC(=O)C(C)(C)S(=O)(=O)c3ccc(Cl)cc3)c2)s1", "Emax": 80},
      {"compound": "CC(C)(C(=O)Nc1cnc2ccccc2c1)S(=O)(=O)c1ccc(C(F)(F)F)cc1", "Emax": 86},
      {"compound": "CC(C)(C)c1cc(NC(=O)C(C)(C)S(=O)(=O)c2ccc(Cl)cc2)no1", "Emax": 57}
    ]}
  ]
}
